Experimental data pooled from the literature.
Compare with care: the assays were run in different laboratories.

SMILES	system	setting	Tmax
C#C[C@]1(COP(=O)(O)OP(=O)(O)OP(=O)(O)O)O[C@@H](n2cnc3c(N)nc(F)nc32)C[C@@H]1O	human, plasma	oral, 100 mg, single dose	24 h
c1cnc2ccc(Nc3nc(NC4CC4)c4nc[nH]c4n3)cc2c1	human, plasma	oral, 200 mg/m², patients	5.7 h
CC(C)(O)c1ccccc1-c1ccc2[nH]c(/C=C/c3ccc(C(F)(F)F)cc3)nc2c1	male human, plasma	oral, 60 mg, single dose, fasted	3.98 h
C[C@@H](Nc1cc(F)cc(F)c1)c1cc(C(=O)N(C)C)cc2c(=O)cc(N3CCOCC3)oc12	human, plasma	oral, 240 mg, patients	2 h
COc1ccc([C@@H]2CN(C(=O)[C@@H](O)CO)C[C@@]2(C)[C@@H](C)O)cc1OC1CN(c2ccc(C)cn2)C1	human, plasma	oral, 0.5 mg, single dose, healthy volunteers	1.5 h
CCc1nc2c(C)cc(N3CCN(CC(=O)N4CC(O)C4)CC3)cn2c1N(C)c1nc(-c2ccc(F)cc2)c(C#N)s1	human, plasma	intravenous, 0.1 mg, fasted, healthy volunteers	0 h
CC(C)n1cc(C#N)c2cc(-n3cc(C(=O)O)cn3)ccc21	human, plasma	oral, 800 mg, multiple doses, once daily, steady state	4 h
CS(=O)(=O)CCC#N	human, plasma	oral, 100 mg, single dose, fasted	2 h
C=CC(=O)N(C)CCOc1c(N)ncnc1-c1cc(F)cc(NC(=O)c2ccc(C3CC3)cc2F)c1C	human, blood	oral, 600 mg, single dose, healthy volunteers	1.02 h
Cc1nc(NC(=O)N2CCC[C@H]2C(N)=O)sc1-c1ccnc(C(C)(C)C(F)(F)F)c1	human, plasma	oral, 350 mg, patients	1.77 h
O=C(Nc1c(Cl)cncc1Cl)c1ccc(OC(F)F)c(OCC2CC2)c1	human, plasma	oral, 0.375 mg, multiple doses, once daily	0.75 h
CO[C@@H]1[C@H](OC(=O)N2CC(CCN3CCOCC3)C2)CC[C@]2(CO2)[C@H]1[C@@]1(C)O[C@@H]1CC=C(C)C	human, plasma	subcutaneous, 1.2 mg, single dose, healthy volunteers	0.25 h
C/C(=C\c1csc(C)n1)[C@@H]1C[C@@H]2O[C@]2(C)CCC[C@H](C)[C@H](O)[C@@H](C)C(=O)C(C)(C)[C@@H](O)CC(=O)N1	human, plasma	intravenous, 15 mg/m², patients	0.8 h
Cc1nc(-c2cn3c(n2)-c2ccc(-c4cnn(C(C)(C)C(N)=O)c4)cc2OCC3)n(C(C)C)n1	human, plasma	oral, 2 mg, patients	3.97 h
Cn1cc(-c2ccc(S(=O)(=O)[C@@H]3C[C@@H](C(=O)NC4(C#N)CC4)N(C(=O)C4(C(F)(F)F)CC4)C3)c(C(F)(F)F)c2)cn1	human, plasma	oral, 100 mg, single dose, fasted, healthy volunteers	4 h
FC(F)(F)c1ccc(CNc2ccc(Cc3c[nH]c4ncc(Cl)cc34)cn2)cn1	human, plasma	oral, 600 mg, single dose	2.5 h
CC(C)(Sc1ccncc1-c1ccc(C#N)c2ccccc12)C(=O)O	male human, plasma	oral, 20 mg, single dose, fasted, healthy volunteers	0.5 h
CCO[C@H]1CCN(Cc2c(OC)cc(C)c3[nH]ccc23)[C@H](c2ccc(C(=O)O)cc2)C1	human, plasma	oral, 50 mg, multiple doses, twice daily, patients	2 h
COc1cc(N2CCC(N3CCN(C)CC3)CC2)ccc1Nc1ncnc(Nc2ccccc2S(=O)(=O)C(C)C)n1	human, plasma	oral, 50 mg, multiple doses, patients	2.99 h
